These results are taken from ChEMBL document CHEMBL1155278, “3,4-Diaryl-isoxazoles and -imidazoles as potent dual inhibitors of p38alpha mitogen activated protein kinase and casein kinase 1delta” (J Med Chem, 2009).

In assay [1] the target is Ribosomal protein S6 kinase alpha-3 (Homo sapiens) (UniProt P51812). The assay is described as follows: Inhibition of RSK2 assessed as residual activity at 10 uM by Cherenkov counting relative to control in presence of 50 uM ATP. In outline: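 Single-concentration profiling at 10 μM in a 78-kinase panel. Kinase activity is expressed as a percentage of control assays run without compound.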
Ribosomal protein S6 kinase alpha-3 (Homo sapiens), sequence (P51812 whole entry): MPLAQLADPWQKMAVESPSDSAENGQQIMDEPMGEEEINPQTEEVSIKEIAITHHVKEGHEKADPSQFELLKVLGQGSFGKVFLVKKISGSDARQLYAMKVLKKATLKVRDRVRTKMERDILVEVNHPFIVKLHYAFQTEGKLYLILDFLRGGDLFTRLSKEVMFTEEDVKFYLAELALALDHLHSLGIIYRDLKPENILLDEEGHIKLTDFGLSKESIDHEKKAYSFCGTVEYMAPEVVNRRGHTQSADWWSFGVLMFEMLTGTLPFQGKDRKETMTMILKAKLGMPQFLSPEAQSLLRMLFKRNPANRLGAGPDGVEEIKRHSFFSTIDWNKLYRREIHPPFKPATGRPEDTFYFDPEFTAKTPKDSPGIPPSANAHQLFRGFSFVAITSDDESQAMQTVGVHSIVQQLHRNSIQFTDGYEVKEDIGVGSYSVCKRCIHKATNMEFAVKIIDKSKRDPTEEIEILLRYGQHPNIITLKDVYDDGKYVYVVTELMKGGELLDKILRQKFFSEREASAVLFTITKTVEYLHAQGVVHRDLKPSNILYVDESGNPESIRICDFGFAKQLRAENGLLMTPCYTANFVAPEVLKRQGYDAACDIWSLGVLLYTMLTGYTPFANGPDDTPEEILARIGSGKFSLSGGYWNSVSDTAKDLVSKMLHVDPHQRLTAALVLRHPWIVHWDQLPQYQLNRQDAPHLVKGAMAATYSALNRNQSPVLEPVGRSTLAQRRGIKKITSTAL

Assay [2] concerns the target T1, Inhibitor of nuclear factor kappa-B kinase subunit beta (Homo sapiens) (UniProt O14920).
T1 sequence (whole entry): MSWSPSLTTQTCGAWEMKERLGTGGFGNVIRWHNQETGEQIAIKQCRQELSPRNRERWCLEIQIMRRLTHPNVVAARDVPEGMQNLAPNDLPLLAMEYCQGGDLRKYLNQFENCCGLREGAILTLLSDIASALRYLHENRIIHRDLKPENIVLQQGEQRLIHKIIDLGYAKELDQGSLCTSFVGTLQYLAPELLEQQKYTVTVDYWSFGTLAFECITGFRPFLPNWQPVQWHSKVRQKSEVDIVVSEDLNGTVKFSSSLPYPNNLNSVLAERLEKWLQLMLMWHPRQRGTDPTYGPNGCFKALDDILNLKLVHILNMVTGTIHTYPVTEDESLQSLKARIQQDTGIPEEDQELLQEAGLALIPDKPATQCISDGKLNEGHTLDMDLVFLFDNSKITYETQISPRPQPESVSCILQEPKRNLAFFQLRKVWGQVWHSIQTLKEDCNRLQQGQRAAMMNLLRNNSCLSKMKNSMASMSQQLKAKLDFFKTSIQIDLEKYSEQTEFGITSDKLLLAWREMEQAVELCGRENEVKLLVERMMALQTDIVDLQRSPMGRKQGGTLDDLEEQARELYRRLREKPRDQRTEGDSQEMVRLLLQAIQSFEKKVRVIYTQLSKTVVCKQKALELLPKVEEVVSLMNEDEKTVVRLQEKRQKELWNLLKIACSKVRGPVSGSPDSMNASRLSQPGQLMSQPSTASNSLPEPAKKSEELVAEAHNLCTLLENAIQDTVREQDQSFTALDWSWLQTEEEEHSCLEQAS
Briefly: Inhibition of IKK-beta assessed as residual activity at 10 uM by Cherenkov counting relative to control in presence of 5 uM ATP. A digest of the protocol: (§1)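 Single-point profiling at 10 µM in a panel of 78 protein kinases. Kinase activity is expressed as a percentage relative to control assays without compound.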

Assay [3] concerns the target Glycogen synthase kinase-3 beta (Homo sapiens) (UniProt P49841). The assay is described as follows: Inhibition of GSK3-beta assessed as residual activity at 10 uM by Cherenkov counting relative to control in presence of 5 uM ATP. In outline: as §1
The nature of assay [4]: Inhibition of CK2 assessed as residual activity at 10 uM by Cherenkov counting relative to control in presence of 5 uM ATP. A digest of the protocol: as §1
Assay [5] addresses T2, Serine/threonine-protein kinase BRSK2 (Homo sapiens) (UniProt Q8IWQ3).
T2 sequence (whole entry): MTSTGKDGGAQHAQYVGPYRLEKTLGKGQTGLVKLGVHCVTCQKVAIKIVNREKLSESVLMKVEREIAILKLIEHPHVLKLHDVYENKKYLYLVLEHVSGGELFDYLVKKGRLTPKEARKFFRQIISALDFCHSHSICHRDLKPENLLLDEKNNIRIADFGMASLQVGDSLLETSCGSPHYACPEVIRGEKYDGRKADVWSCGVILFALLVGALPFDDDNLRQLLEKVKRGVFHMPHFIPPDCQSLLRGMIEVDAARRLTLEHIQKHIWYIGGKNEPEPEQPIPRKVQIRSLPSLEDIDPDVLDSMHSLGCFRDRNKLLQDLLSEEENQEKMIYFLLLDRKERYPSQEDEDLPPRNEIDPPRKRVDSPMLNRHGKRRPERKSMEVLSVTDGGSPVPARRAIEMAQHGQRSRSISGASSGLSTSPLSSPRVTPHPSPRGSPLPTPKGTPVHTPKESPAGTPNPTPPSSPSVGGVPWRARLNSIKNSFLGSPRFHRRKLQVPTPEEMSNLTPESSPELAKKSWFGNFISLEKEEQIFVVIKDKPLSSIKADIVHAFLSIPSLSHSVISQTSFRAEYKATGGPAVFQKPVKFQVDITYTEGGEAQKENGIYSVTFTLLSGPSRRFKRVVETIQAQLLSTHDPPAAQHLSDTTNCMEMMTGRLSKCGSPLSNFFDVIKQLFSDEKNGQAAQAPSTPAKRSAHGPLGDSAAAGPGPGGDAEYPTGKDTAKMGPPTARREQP
The assay is described as follows: Inhibition of BRSK2 assessed as residual activity at 10 uM by Cherenkov counting relative to control in presence of 50 uM ATP. A digest of the protocol: as §1

In assay [6] the target is 3-phosphoinositide-dependent protein kinase 1 (Homo sapiens) (UniProt O15530). Briefly: Inhibition of PDK1 assessed as residual activity at 0.1 uM by Cherenkov counting relative to control in presence of 20 uM ATP.
3-phosphoinositide-dependent protein kinase 1 (Homo sapiens), sequence (O15530 whole entry, looked up): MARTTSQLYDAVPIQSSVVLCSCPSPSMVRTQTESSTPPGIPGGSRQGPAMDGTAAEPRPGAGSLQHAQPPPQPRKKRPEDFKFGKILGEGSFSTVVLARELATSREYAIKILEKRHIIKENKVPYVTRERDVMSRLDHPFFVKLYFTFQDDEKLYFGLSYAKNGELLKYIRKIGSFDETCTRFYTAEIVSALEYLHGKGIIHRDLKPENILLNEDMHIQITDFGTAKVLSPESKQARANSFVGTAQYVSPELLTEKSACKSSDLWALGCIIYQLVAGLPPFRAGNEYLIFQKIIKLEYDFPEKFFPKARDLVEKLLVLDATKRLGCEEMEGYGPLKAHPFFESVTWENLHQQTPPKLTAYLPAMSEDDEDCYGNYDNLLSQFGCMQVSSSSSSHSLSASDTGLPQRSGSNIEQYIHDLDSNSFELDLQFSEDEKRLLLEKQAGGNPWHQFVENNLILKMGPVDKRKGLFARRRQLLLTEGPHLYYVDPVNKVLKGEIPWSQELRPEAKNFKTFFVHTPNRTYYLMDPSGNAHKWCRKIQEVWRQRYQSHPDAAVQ
A short description of assay [7]: Inhibition of CK2 assessed as residual activity at 0.1 uM by Cherenkov counting relative to control in presence of 5 uM ATP. A digest of the protocol: (§2)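 Single-concentration screen at 0.1 µM across a panel of 76 protein kinases. Each kinase was run at an ATP concentration approximating its ATP Km. Results are % mean residual activity versus control assays without compound (n = 3 ± SD).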

In assay [8] the target is Ephrin type-B receptor 3 (Homo sapiens) (UniProt P54753). Briefly: Inhibition of EPHB3 assessed as residual activity at 0.1 uM by Cherenkov counting relative to control. In outline:
as §2

For assay [9], the target named is Mitogen-activated protein kinase 14 (Homo sapiens, UniProt Q16539). The assay is described as follows: Inhibition of p38alpha by Cherenkov counting.
Mitogen-activated protein kinase 14, sequence (Q16539 whole entry): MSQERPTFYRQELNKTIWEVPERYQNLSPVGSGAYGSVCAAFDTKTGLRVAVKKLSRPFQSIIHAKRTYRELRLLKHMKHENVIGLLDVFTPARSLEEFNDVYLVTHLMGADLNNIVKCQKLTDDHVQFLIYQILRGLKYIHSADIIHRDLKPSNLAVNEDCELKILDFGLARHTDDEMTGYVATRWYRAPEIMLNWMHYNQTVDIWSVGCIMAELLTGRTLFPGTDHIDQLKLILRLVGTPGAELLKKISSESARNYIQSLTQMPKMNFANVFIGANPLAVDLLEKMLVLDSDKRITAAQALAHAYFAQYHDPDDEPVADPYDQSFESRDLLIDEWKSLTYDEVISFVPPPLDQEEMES
The target in assay [10] is Serine/threonine-protein kinase N2 (Homo sapiens) (UniProt Q16513). The assay is described as follows: Inhibition of PRK2 assessed as residual activity at 0.1 uM by Cherenkov counting relative to control in presence of 5 uM ATP. A digest of the protocol:
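Single-concentration screen at 0.1 μM in a 76-kinase panel. ATP for each kinase was set near its Km for ATP. Residual activity is given as a percentage of control assays without compound, mean of n = 3 ± SD.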

What is called IC50 is the concentration at which inhibition is half-maximal. The low end stands for higher potency, the high end for lower potency.

Glycogen synthase kinase-3 beta (Homo sapiens), sequence (P49841 whole entry, looked up): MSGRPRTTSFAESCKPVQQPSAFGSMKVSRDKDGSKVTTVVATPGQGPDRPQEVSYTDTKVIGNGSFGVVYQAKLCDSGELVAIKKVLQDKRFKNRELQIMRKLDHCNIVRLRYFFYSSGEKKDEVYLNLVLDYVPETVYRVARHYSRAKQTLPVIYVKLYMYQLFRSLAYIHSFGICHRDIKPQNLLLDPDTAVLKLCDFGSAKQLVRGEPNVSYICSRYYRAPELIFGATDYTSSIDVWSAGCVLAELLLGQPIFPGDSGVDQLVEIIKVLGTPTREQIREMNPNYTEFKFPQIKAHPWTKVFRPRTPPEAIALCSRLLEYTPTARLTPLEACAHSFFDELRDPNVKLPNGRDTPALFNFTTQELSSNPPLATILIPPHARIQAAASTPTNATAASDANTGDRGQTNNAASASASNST
Serine/threonine-protein kinase N2 (Homo sapiens), sequence (Q16513 whole entry, looked up): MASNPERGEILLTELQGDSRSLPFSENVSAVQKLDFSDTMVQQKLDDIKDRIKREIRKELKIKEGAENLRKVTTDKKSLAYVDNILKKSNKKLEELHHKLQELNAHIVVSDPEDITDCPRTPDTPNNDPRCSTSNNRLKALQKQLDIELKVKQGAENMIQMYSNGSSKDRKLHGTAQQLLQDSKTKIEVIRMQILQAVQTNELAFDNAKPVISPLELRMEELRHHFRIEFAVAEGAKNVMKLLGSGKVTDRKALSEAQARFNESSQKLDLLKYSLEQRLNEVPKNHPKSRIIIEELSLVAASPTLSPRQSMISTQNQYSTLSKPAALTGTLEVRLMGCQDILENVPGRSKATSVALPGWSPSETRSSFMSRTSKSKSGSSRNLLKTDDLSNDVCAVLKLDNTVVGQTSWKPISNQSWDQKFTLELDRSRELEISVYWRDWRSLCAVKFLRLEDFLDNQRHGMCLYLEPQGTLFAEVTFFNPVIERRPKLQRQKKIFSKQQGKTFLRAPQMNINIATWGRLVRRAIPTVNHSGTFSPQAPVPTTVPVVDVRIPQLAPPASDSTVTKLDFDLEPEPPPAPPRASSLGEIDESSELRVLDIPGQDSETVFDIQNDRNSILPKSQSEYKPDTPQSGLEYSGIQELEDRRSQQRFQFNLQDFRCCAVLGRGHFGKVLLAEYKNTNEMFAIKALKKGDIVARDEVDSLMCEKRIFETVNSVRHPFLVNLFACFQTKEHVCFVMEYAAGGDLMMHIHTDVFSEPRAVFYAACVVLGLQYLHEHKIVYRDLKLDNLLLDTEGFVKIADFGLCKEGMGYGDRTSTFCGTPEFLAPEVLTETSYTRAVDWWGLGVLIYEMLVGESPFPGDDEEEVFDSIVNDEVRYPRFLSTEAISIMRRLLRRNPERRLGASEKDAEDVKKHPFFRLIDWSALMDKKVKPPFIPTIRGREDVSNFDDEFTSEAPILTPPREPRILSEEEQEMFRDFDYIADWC
Ephrin type-B receptor 3 (Homo sapiens), sequence (P54753 whole entry): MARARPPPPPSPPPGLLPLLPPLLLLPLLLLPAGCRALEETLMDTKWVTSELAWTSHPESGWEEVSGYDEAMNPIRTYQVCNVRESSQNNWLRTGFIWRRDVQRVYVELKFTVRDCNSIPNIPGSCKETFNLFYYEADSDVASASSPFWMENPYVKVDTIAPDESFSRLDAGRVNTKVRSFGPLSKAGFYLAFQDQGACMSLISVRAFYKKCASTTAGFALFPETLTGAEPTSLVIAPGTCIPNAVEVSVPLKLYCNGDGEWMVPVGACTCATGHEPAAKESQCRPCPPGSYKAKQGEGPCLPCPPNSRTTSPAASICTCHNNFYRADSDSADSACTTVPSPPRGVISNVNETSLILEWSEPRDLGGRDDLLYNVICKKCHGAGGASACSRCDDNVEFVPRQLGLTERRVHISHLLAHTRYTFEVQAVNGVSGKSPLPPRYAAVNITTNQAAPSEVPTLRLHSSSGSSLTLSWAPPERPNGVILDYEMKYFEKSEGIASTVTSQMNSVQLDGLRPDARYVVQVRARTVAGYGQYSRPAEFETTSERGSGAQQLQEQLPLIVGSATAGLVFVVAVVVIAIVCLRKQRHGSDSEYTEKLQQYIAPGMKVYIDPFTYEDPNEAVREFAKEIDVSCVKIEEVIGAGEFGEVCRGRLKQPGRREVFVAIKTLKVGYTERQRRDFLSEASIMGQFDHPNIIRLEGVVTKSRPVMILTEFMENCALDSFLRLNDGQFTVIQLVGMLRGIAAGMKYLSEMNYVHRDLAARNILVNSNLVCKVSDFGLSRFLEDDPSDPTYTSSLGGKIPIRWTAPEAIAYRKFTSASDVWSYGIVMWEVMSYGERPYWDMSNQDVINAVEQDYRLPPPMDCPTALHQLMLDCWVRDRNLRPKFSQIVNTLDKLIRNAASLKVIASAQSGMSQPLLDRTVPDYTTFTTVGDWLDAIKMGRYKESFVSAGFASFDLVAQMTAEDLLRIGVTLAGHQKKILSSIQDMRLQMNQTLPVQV

`CC(C)c1noc(-c2ccc(F)cc2)c1-c1ccncc1`: the Activity was determined as 120% in assay [1]; 103% in assay [2]; 85% in [3]; 95% in [4]; 93% in assay [5].

For the compound `CC(C)c1onc(-c2ccc(F)cc2)c1-c1ccncc1`, the Activity in [1] stood at 113%; in [2], 103%; in assay [3] it was 75%; in [4], 96%; in [5] it was 87%.

With `COc1ccc(/C=C/C(=O)Nc2cc(-c3[nH]c(SC)nc3-c3ccc(F)cc3)ccn2)c(OC)c1`, the Activity in assay [6] stood at 74%; in assay [7], 115%; in [8] it was 94%; in [10], 95%. In assay [9], this compound gave a half-inhibitory concentration (IC50) of 19 nM.

In the case of `COc1ccc(/C=C/C(=O)Nc2cc(-c3[nH]c([S+](C)[O-])nc3-c3ccc(F)cc3)ccn2)c(OC)c1` (stereo not given), the Activity in assay [6] amounted to 94%; in [7], 122%; in assay [8], 95%; in assay [10] it was 96%. The compound also registered an IC50 in assay [9] of 41 nM.
